Series [1] relates to HUVEC. In words: Anti-angiogenetic activity in human HUVEC cells assessed as relative tube length at 10 uM incubated for 12 hrs in presence of tumor secretome from human MIA PaCa-2 cell supernatant by microscopy (reference value: 108). Format: functional.
Series [2] has as its system HUVEC. In words: Anti-angiogenetic activity in human HUVEC cells assessed as number of tube branching points at 10 uM incubated for 12 hrs in presence of tumor secretome from human MIA PaCa-2 cell supernatant by microscopy (reference value: 17). In kind it is functional.
The subject of series [3] is HUVEC. In words: Inhibition of cell migration in human HUVEC cells at 10 uM incubated for 24 hrs by wound healing assay. In kind it is functional, cell-based. In outline: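 Confluent HUVEC monolayers (2 × 10⁵/well, 24 h) were scratched with a p10 tip and treated at 10 μM with mitomycin C 10 μg/ml to block mitosis. Wounds were photographed at 0 and 24 h (4× phase contrast). Migration was taken as the change in distance covered by the wound edges. n = 3 independent experiments, mean ± SD.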

The test system of series [4] is HUVEC. As to the kind of experiment: Anti-angiogenetic activity in human HUVEC cells assessed as reduction in tube branching at 10 uM incubated for 12 hrs by microscopy. In kind it is functional, cell-based. A digest of the protocol:
(§1)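 HUVEC seeded at 2 × 10⁴ cells/well onto gelled Matrigel (mixed 1:1 with EGM-2, set 30 min at 37 °C). Cells were exposed to test agents at 10 μM for 12 h with no stimulus; untreated wells served as control. Tube long axis and branching points were counted in 10 random fields per well at 10× (Angiogenesis Analyzer), giving mean tube length per well. Mean of at least three independent experiments.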

Series [5] has as its system HUVEC. As to the kind of experiment: Inhibition of cell invasion in human HUVEC cells at 10 uM incubated for 24 hrs by transwell assay. In kind it is functional, cell-based. A digest of the protocol: (§2)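 Transwell inserts with 8.0 pore size were coated with Matrigel 1:3 in serum-free medium. HUVEC (2 × 10⁴/insert) went in serum-free medium in the upper chamber, with treatments (10 μM) in growth medium below, for 24 h at 37 °C. Filters were fixed in 4 % paraformaldehyde then methanol and stained with 0.5 % crystal violet. Cells on the lower surface were counted in ten random fields at 10×. n = 3.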

Series [6] deals with HUVEC. In words: Anti-angiogenetic activity in human HUVEC cells assessed as reduction in tube length at 10 uM incubated for 12 hrs by microscopy. Format: functional, cell-based. A digest of the protocol: as §1
Series [7] has as its system HUVEC. As to the kind of experiment: Anti-angiogenetic activity in human HUVEC cells assessed as number of tube branching points at 10 uM incubated for 12 hrs by microscopy. In kind it is functional. A digest of the protocol: as §1
Series [8] deals with HUVEC. As to the kind of experiment: Anti-angiogenetic activity in human HUVEC cells assessed as relative tube length at 10 uM incubated for 12 hrs by microscopy. In kind it is functional. A digest of the protocol: as §1
The test system of a further series is HepG2. As to the kind of experiment: Antiproliferative activity against human HepG2 cells assessed as cell growth at 10 uM incubated for 48 hrs by MTT assay relative to control. In kind it is functional. The conditions noted are these: read-out: Activity. In outline:
(§3)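 Cells in DMEM with 10 % FBS, 2 mM glutamine and pen-strep, 37 °C, 5 % CO₂, plated to reach 80–90 % confluence at endpoint. At 16 h, compounds were added from a 10 mM DMSO stock to 10 μM final. After 48 h, MTT (2 mg/mL in PBS) was added for 4 h, formazan dissolved in DMSO, and OD read at 570 nm. Results are % of solvent control; three runs, six replicates each, mean ± SD.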

Series [9] can be described thus: Effect on intracellular calcium signaling in human HUVEC cells assessed as inhibition of calcium mobilization by measuring fluorescence intensity at 10 uM incubated for 1 hr by Fluo-4 a.m. cytofluorimetric assay relative to control. In kind it is functional. Further details: scale not given: the % may be the effect or the level left. A digest of the protocol: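 Trypsinized HUVEC at 5 × 10⁵/ml were treated with compounds at 10 μM in PBS for 1 h at room temperature, washed, then loaded with 2.5 μM Fluo-4 AM (0.06 % DMSO final) for 45 min at 37 °C. Fluorescence was read by flow cytometry with a 530/30 filter. Ionomycin served as positive control and EDTA (added 15 min before) as negative control. n = 3, mean ± SD.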
Background: Calcium flux is commonly read through the fluorescence of an indicator in the cells.

Series [10] in a line: Antiproliferative activity against human HUVEC cells assessed as cell growth at 10 uM incubated for 48 hrs by MTT assay relative to control. Format: toxicity, cell-based. As to conditions: read-out: Activity. A digest of the protocol:
as §3
In general terms: Tetrazolium assays rely on reduction of a dye to a coloured formazan, in cell work by metabolically active cells.

Series [11] relates to HUVEC. As to the kind of experiment: Effect on conformation of actin filament organization in human HUVEC cells at 10 uM treated for 24 hrs by immunofluorescence assay. In kind it is functional, cell-based. A digest of the protocol: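 HUVEC were left untreated or treated 24 h at 10 μM final. Cells were then fixed on coverslips in 4 % paraformaldehyde, permeabilized with 0.2 % Triton X-100 and blocked with 20 % goat serum. F-actin was stained with FITC-phalloidin (5 µg/ml, 2 h, room temperature, dark) and nuclei with Hoechst 33342. Cells were imaged by confocal microscopy.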

A short description of series [12]: Antiproliferative activity against human GM06114 cells assessed as cell growth at 10 uM incubated for 48 hrs by MTT assay relative to control. In kind it is toxicity, cell-based. As to conditions: read-out: Activity. A digest of the protocol: as §3
In another series the test system is MCF7. As to the kind of experiment: Antiproliferative activity against human MCF7 cells assessed as cell growth at 10 uM incubated for 48 hrs by MTT assay relative to control. In kind it is functional. The conditions noted are these: read-out: Activity. A digest of the protocol:
as §3

Another series deals with SK-BR-3. In words: Antiproliferative activity against human SK-BR-3 cells assessed as cell growth at 10 uM incubated for 48 hrs by MTT assay relative to control. In kind it is functional. As to conditions: read-out: Activity. A digest of the protocol: as §3
A further series relates to HeLa. In words: Antiproliferative activity against human HeLa cells assessed as cell growth at 10 uM incubated for 48 hrs by MTT assay relative to control. In kind it is functional. As to conditions: read-out: Activity. In outline: as §3
Series [13] deals with HUVEC. As to the kind of experiment: Inhibition of cell invasion in human HUVEC cells assessed as number of cells at 10 uM incubated for 24 hrs by transwell assay. Format: functional. In outline:
as §2

A further series deals with A549. As to the kind of experiment: Antiproliferative activity against human A549 cells assessed as cell growth at 10 uM incubated for 48 hrs by MTT assay relative to control. In kind it is functional. The conditions noted are these: read-out: Activity. In outline: as §3
The test system of another series is SK-OV-3. As to the kind of experiment: Antiproliferative activity against human SK-OV-3 cells assessed as cell growth at 10 uM incubated for 48 hrs by MTT assay relative to control. In kind it is functional. The conditions noted are these: read-out: Activity. A digest of the protocol: as §3
The next series concerns MDA-MB-231. As to the kind of experiment: Antiproliferative activity against human MDA-MB-231 cells assessed as cell growth at 10 uM incubated for 48 hrs by MTT assay relative to control. Format: functional. As to conditions: read-out: Activity. In outline:
as §3

In the next series the test system is SK-MEL-28. As to the kind of experiment: Antiproliferative activity against human SK-MEL-28 cells assessed as cell growth at 10 uM incubated for 48 hrs by MTT assay relative to control. Format: functional. The conditions noted are these: read-out: Activity. In outline: as §3

Activity calls are given as the source filed them. The calls are words filed in the database; no cut-off is given here.

On to `CCCC(O)Cn1nc(Nc2ccccc2)c(C(=O)OCC)c1N` (stereo not given), for which the Activity was 55 in the series on HUVEC [1]; about 8 in the series with HUVEC [2]; under 15 in the series with HUVEC [7]; under 20 in the series with HUVEC [8]; 23% in [9]; 364 in the series on HUVEC [13]. The inhibition entry in the series with HUVEC [3] and in the series on HUVEC [5] was “Active” throughout. Also, the outcome in the series with HUVEC [4], in the series on HUVEC [6] and in the series on HUVEC [11] was Active. The growth at 10 µM in the series with HepG2 worked out at 106%; in the series with MCF7 it was 110%; in the series with SK-BR-3, 107%; in the series with HeLa, 97%; in the series on A549, 115%; in the series with SK-OV-3, 104%. Also, the growth at 10 µM was determined as 103% with MDA-MB-231 and 97% in the series on SK-MEL-28. Besides, the viability at 48 h, 10 µM in series [10] was found to be 100%; in [12] it was 112%.
Turning to `CCCC(O)Cn1nc(Nc2cccc(Cl)c2)c(C(=O)OCC)c1N` (stereo not given), the Activity with HUVEC [1] is 55; in the series with HUVEC [2], about 8; in series [9], 21%; in the series with HUVEC [13] it was 491. For the same compound, the inhibition result in the series on HUVEC [3] and in the series with HUVEC [5] was “Active” throughout. The result with HUVEC [4], in the series on HUVEC [6] and in the series with HUVEC [11] was Active. The growth at 10 µM in the series on HepG2 was 90%; with MCF7, 95%; in the series with SK-BR-3 it was 113%; in the series with HeLa it was 100%; in the series on A549 it was 85%; in the series with SK-OV-3 it was 118%. Also, the growth at 10 µM in the series with MDA-MB-231 was found to be 168%; in the series on SK-MEL-28 it was 122%. Further, the viability at 48 h, 10 µM in series [10] came out at 97%; in [12] it was 82%.
